Measured values reported in ChEMBL document CHEMBL1131384, “Synthesis and structure-activity relationships of potent and orally active 5-HT4 receptor antagonists: indazole and benzimidazolone derivatives” (J Med Chem, 1998).

Columns and labels:
[1] = target: Serotonin 3 (5-HT3) receptor (Homo sapiens) (UniProt P46098+A5X5Y0+O95264+Q70Z44+Q8WXA8); test: The compound was tested for binding affinity against 5-hydroxytryptamine 3 receptor in guinea pig ileum.; assay type: tissue-based; conditions: Cavia porcellus, target entry is the homologue from another species
[2] = target: 5-hydroxytryptamine receptor 4 (Rattus norvegicus) (UniProt Q62758); test: Antagonistic activity evaluated by ability to block serotonin induced relaxation (mediated by activation of 5-hydroxytryptamine 4 receptor) in carbamylcholine (10e-6 M) contracted esophagus at a concentration of 10e-5 M.; assay type: functional, tissue-based
Sequence of 5-hydroxytryptamine receptor 4 (Rattus norvegicus) (Q62758 whole entry): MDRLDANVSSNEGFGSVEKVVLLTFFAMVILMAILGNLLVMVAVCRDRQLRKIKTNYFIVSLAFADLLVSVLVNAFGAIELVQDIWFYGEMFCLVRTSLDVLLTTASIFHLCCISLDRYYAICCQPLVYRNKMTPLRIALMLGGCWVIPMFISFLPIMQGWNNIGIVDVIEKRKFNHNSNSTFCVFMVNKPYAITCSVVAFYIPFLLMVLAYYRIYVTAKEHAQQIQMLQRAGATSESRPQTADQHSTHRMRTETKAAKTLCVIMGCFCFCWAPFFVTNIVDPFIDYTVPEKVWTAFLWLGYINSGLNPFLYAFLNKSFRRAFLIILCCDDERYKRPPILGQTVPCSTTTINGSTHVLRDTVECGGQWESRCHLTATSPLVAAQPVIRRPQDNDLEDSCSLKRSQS
Outline: (§1)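 Isolated rat esophagus precontracted with carbamylcholine (10^-6 M). Tissue was challenged with serotonin (1 µM) in the presence of the antagonist at a given concentration or of vehicle. Relaxation was recorded as % relaxation to 10^-6 M 5-HT, given as mean ± SEM with the number of determinations.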

[3] = target: 5-hydroxytryptamine receptor 4 (Rattus norvegicus) (UniProt Q62758); test: Antagonistic activity by ability to block serotonin induced relaxation (mediated by activation of 5-hydroxytryptamine 4 receptor) in carbamylcholine (10e-6 M) contracted esophagus at a concentration of 10e-6 M.; assay type: functional, tissue-based; outline: as §1
[4] = target: 5-hydroxytryptamine receptor 4 (Rattus norvegicus) (UniProt Q62758); test: Antagonistic activity by ability to block serotonin induced relaxation (mediated by activation of 5-hydroxytryptamine 4 receptor) in carbamylcholine (10e-6 M) contracted esophagus at a concentration of 10e-7 M.; assay type: functional, tissue-based; outline: as §1
[5] = target: 5-hydroxytryptamine receptor 4 (Rattus norvegicus) (UniProt Q62758); test: Antagonistic activity evaluated by ability to block serotonin induced relaxation via 5-hydroxytryptamine 4 receptor) in carbamylcholine (10e-6 M) contracted esophagus at a concentration of 0.1 mg/kg (p.o.); assay type: functional, organism-based; parameters: dose 0.1 mg/kg
Outline: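 Rats were dosed with the antagonist by oral gavage. Esophagus was removed 3 h after dosing and challenged ex vivo with serotonin. Read-out was % relaxation of the carbamylcholine-contracted tissue to 10^-6 M 5-HT, given as mean ± SEM with the number of determinations.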

[6] = target: 5-hydroxytryptamine receptor 4 (Rattus norvegicus) (UniProt Q62758); test: Antagonistic activity evaluated by ability to block serotonin induced relaxation (mediated by activation of 5-hydroxytryptamine 4 receptor) in carbamylcholine (10e-6 M) contracted esophagus at a concentration of 10e-8 M.; assay type: functional, tissue-based; outline: as §1
[7] = target: 5-hydroxytryptamine receptor 4 (Rattus norvegicus) (UniProt Q62758); test: Antagonistic activity evaluated by ability to block serotonin induced relaxation (via 5-hydroxytryptamine 4 receptor) in carbamylcholine (10e-6 M) contracted esophagus at a concentration of 3*10e-8 M.; assay type: functional
Outline: (§2)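 Isolated rat esophagus precontracted with carbamylcholine (10^-6 M), then challenged with serotonin (1 μM) in the presence of antagonist at the stated concentration or vehicle. Read-out is % relaxation to serotonin, given as mean ± SEM with the number of determinations.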

[8] = target: T1, Adrenergic receptor alpha-1 (Rattus norvegicus) (UniProt P15823+P23944+P43140); test: Binding affinity for Alpha-1 adrenergic receptor in rat aorta determined by block of norepinephrine induced contraction of rat aorta; assay type: tissue-based
[9] = target: T1, Adrenergic receptor alpha-1 (Rattus norvegicus); test: Affinity for the alpha-1 adrenergic receptor determined by the displacement of [3H]prazosin from rat whole brain tissue.; assay type: tissue-based
[10] = target: Serotonin 2 (5-HT2) receptor (Rattus norvegicus) (UniProt P30994+P08909+P14842); test: Binding affinity against 5-hydroxytryptamine 2 receptor in serotonin-induced contraction of the rat aorta; assay type: tissue-based
Sequence of Serotonin 2 (5-HT2) receptor (Rattus norvegicus) (P08909 whole entry, looked up): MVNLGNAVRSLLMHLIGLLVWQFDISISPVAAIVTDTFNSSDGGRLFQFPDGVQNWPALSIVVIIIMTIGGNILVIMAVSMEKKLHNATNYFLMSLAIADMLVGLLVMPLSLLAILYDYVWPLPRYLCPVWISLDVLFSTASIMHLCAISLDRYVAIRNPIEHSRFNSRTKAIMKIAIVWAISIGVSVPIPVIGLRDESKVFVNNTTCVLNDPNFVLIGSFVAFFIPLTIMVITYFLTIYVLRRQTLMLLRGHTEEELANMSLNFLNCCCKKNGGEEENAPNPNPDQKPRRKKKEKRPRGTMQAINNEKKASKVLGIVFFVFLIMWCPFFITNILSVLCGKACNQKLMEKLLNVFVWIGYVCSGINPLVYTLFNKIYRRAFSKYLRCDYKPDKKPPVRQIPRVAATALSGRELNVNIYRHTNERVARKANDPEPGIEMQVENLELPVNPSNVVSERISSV
Sequence of Serotonin 2 (5-HT2) receptor (Rattus norvegicus) (P14842 whole entry, looked up): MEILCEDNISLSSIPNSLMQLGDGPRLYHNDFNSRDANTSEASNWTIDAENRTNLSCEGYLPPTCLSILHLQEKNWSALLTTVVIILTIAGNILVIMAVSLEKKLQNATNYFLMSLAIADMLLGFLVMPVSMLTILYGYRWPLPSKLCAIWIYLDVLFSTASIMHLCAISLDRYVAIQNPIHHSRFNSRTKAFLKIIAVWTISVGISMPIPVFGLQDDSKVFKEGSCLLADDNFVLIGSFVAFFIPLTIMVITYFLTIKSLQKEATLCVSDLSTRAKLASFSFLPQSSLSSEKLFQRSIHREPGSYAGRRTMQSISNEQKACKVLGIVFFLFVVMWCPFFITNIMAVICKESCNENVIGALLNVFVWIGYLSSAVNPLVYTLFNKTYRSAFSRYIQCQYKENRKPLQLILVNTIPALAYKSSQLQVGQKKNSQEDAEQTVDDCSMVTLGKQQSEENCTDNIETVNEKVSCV
Sequence of Serotonin 2 (5-HT2) receptor (Rattus norvegicus) (P30994 whole entry, looked up): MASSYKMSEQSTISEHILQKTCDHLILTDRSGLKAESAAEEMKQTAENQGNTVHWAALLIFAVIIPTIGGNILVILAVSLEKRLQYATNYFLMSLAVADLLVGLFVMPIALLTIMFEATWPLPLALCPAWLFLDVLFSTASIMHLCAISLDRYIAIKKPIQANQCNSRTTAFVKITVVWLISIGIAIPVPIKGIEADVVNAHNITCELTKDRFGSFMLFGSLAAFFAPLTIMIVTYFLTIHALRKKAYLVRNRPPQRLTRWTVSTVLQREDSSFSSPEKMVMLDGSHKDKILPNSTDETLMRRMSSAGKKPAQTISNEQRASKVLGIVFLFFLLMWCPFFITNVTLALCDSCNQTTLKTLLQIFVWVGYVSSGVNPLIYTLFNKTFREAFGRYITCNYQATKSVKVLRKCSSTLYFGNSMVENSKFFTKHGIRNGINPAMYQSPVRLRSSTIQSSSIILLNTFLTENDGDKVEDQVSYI

[11] = target: 5-hydroxytryptamine receptor 4 (Rattus norvegicus) (UniProt Q62758); test: Antagonistic activity of compound was evaluated by ability to block serotonin induced relaxation (mediated by activation of 5-hydroxytryptamine 4 receptor) in carbamylcholine (10e-6 M) contracted esophagus at a concentration of 10e-7 M.; assay type: functional; outline: as §2

CN1[C@@H]2CC[C@H]1C[C@@H](NC(=O)c1cc(Cl)cc3c1OC(C)(C)C3)C2
pKb [1]: 8.78
Relaxation [2]: 22.2%
Relaxation [3]: 37%

CCn1nc(C(=O)NC2CC3CCC(C2)N3C)c2ccccc21 (stereo unspecified)
Relaxation [3]: 6.7%

CCC(=O)NC1CCN(CCNC(=O)c2nn(C(C)C)c3ccccc23)CC1
Relaxation [4]: 11.3%
Relaxation [5]: 36%

CC(C)n1nc(C(=O)NCCN2CCN(C(=O)c3ccccc3)CC2)c2ccccc21
Relaxation [3]: 19.8%

CC(C)n1nc(C(=O)NC2CCN(CCNC(=O)C34C[C@H]5C[C@@H](C3)C[C@@H](C4)C5)CC2)c2ccccc21
Relaxation [4]: 38.5%
Relaxation [3]: 1%

CC(C)n1nc(C(=O)NCCN2CCC(Cc3ccccc3)CC2)c2ccccc21
Relaxation [4]: 42%
Relaxation [5]: 26%
Relaxation [3]: 16.4%

CC(C)n1nc(C(=O)NCCN2CCC(NC(=O)c3ccccc3)CC2)c2ccccc21
Relaxation [4]: 14.7%
Relaxation [6]: 34.3%
Relaxation [5]: 50%
Relaxation [3]: 2%

CC(C)n1nc(C(=O)NCCN2CCc3ccccc3C2)c2ccccc21
Relaxation [5]: 41%
Relaxation [3]: 20.3%

CCCn1nc(C(=O)NC2CC3CCC(C2)N3C)c2ccccc21 (stereo unspecified)
Relaxation [3]: 2.5%

CC(C)n1nc(C(=O)NCCN2CCC(NC(=O)C(C)(C)C)CC2)c2ccccc21
Relaxation [4]: 7.8%
Relaxation [6]: 50.5%
Relaxation [7]: 35%
Relaxation [5]: 30%
Relaxation [3]: 3.3%

CC(C)n1nc(C(=O)NC2CCN(CCNC(=O)c3ccccc3)CC2)c2ccccc21
Relaxation [4]: 28%
pKb [8]: 5.8
pKi [9]: 6.62
Relaxation [3]: 6%

CN1C2CCC1CC(NC(=O)c1cccc3ccccc13)C2 (stereo unspecified)
Relaxation [2]: 76.5%

CN1C2CCCC1CC(NC(=O)c1nn(C)c3ccccc13)C2 (stereo unspecified)
Relaxation [2]: 21%

CCC(C)n1c(=O)n(C(=O)NC2CC3CCC(C2)N3C)c2ccccc21 (stereo unspecified)
Relaxation [3]: 8.8%

CC(C)n1nc(C(=O)NCCN2CCC(NC(=O)OCc3ccccc3)CC2)c2ccccc21
Relaxation [5]: 21%
pKb [8]: < 5
pKi [9]: 5.9
Relaxation [3]: 2.8%

CC(C)n1nc(C(=O)NC2CCN(CCc3ccccc3)CC2)c2ccccc21
pKb [8]: 7.68
Relaxation [3]: 1.3%

CCCn1c(=O)n(C(=O)NC2CC3CCC(C2)N3C)c2ccccc21 (stereo unspecified)
Relaxation [7]: 30.7%
Relaxation [3]: 4.3%

CC(C)n1nc(C(=O)NCCN2CCC(NC(=O)Nc3ccc(F)cc3)CC2)c2ccccc21
Relaxation [4]: 44.8%
Relaxation [5]: 45.5%
Relaxation [3]: 6.3%

COc1cc(N)c(Cl)cc1C(=O)NC1CC2CCC(C1)N2C (stereo unspecified)
Relaxation [2]: 2.8%
Relaxation [3]: 5.4%

CC(C)n1cc(C(=O)NC2CC3CCC(C2)N3C)c2ccccc21 (stereo unspecified)
Relaxation [3]: 25.3%

CC(C)n1nc(C(=O)NCCN2CCC(NC(=O)NCc3ccccc3)CC2)c2ccccc21
Relaxation [5]: 30%
Relaxation [3]: 3.3%

CCCCC(=O)NC1CCN(CCNC(=O)c2nn(C(C)C)c3ccccc23)CC1
Relaxation [4]: 25.6%
Relaxation [6]: 51%
Relaxation [5]: 38%

COc1cc(N)c(Cl)cc1C(=O)NC1CCN(CCCOc2ccc(F)cc2)CC1OC (stereo unspecified)
pKb [10]: 7.89
Relaxation [2]: 20.3%
pKb [8]: 6.7
Relaxation [3]: 7%

CC(C)n1nc(C(=O)NC2CCN(CCCCc3ccccc3)CC2)c2ccccc21
pKb [8]: 5.6
Relaxation [3]: 4%

CC(C)n1nc(C(=O)NCCCCN2CCCCC2)c2ccccc21
Relaxation [4]: 43.3%
Relaxation [5]: 49%
pKi [9]: 5.2
Relaxation [3]: 3.3%

CC(C)n1nc(C(=O)NCCN2CCCCCC2)c2ccccc21
Relaxation [5]: 52%
pKi [9]: 5
Relaxation [3]: 4.8%

CCn1c(=O)n(C(=O)NC2CC3CCC(C2)N3C)c2ccccc21 (stereo unspecified)
Relaxation [7]: 37.5%

CC(C)n1c(=O)n(C(=O)NC2CCN(C)CC2)c2ccccc21
Relaxation [4]: 40.8%
Relaxation [3]: 7.5%

CC(C)n1nc(C(=O)NCCN2CCCC2)c2ccccc21
Relaxation [5]: 51%
pKi [9]: < 4
Relaxation [3]: 4.3%

CC(C)n1nc(C(=O)NCCN2CCC(NC(=O)Nc3ccccc3)CC2)c2ccccc21
Relaxation [5]: 33.7%
Relaxation [3]: 11%

CC(C)n1nc(C(=O)NC2CCN(CCCCCc3ccccc3)CC2)c2ccccc21
Relaxation [3]: 43.7%

CN1C2CCC1CC(NC(=O)c1n[nH]c3ccccc13)C2 (stereo unspecified)
Relaxation [2]: 50.5%

CCC(C)n1cc(C(=O)NC2CC3CCC(C2)N3C)c2ccccc21 (stereo unspecified)
Relaxation [3]: 57.8%

CC(C)n1c(=O)n(C(=O)NC2CC3CCC(C2)N3CCCOc2ccc(F)cc2)c2ccccc21 (stereo unspecified)
Relaxation [4]: 29.5%
Relaxation [3]: 2.1%

CC(C)n1nc(C(=O)NCCN2CCC(NC(=O)C34C[C@H]5C[C@@H](C3)C[C@@H](C4)C5)CC2)c2ccccc21
Relaxation [4]: 11%
Relaxation [6]: 48.1%
Relaxation [7]: 23.2%
Relaxation [5]: 27%
pKi [9]: 4.3

CC(C)n1nc(C(=O)NCCN2CCC(NS(C)(=O)=O)CC2)c2ccccc21
Relaxation [5]: 29%
Relaxation [3]: 7.3%

CN1C2CCC1CC(NC(=O)c1cn(C)c3ccccc13)C2 (stereo unspecified)
Relaxation [3]: 47.3%

CC(C)n1c(=O)n(C(=O)NC2CC3CCC(C2)N3C)c2ccccc21 (stereo unspecified)
pKb [1]: 7.5
Relaxation [6]: 55%
Relaxation [7]: 13.8%
Relaxation [3]: 2.7%

CC(C)n1c(=O)n(C(=O)NC2CCN(CCCOc3ccc(F)cc3)CC2)c2ccccc21
Relaxation [4]: 62%

CC(C)n1nc(C(=O)NCCN2CCC(N)CC2)c2ccccc21
Relaxation [5]: 41%
Relaxation [3]: 36.8%

CCCC(=O)NC1CCN(CCNC(=O)c2nn(C(C)C)c3ccccc23)CC1
Relaxation [4]: 26.5%
Relaxation [5]: 51%

CC(C)n1nc(C(=O)NC2CCN(Cc3ccccc3)CC2)c2ccccc21
pKb [10]: 5.5
Relaxation [4]: 24.5%
Relaxation [6]: 38.5%
Relaxation [7]: 23.3%
pKb [8]: < 5
pKi [9]: < 4
Relaxation [3]: 3.85%

CC(C)n1nc(C(=O)NC2CCN(CCCOc3ccc(F)cc3)CC2)c2ccccc21
pKb [10]: 6.8
Relaxation [4]: 15.7%
Relaxation [7]: 36%
pKb [8]: 6.7
pKi [9]: 7.69
Relaxation [3]: 7.5%

CC(C)C(=O)NC1CCN(CCNC(=O)c2nn(C(C)C)c3ccccc23)CC1
Relaxation [4]: 9%
Relaxation [6]: 34.8%
Relaxation [5]: 45%

CC(C)n1nc(C(=O)NC2CCNCC2)c2ccccc21
Relaxation [3]: 32%

CC(C)n1nc(C(=O)NC2CCN(CCCc3ccccc3)CC2)c2ccccc21
pKb [8]: 5.8
Relaxation [3]: 3.7%

CCN(CC)CCNC(=O)c1nn(C(C)C)c2ccccc12
Relaxation [3]: 26.8%

CN1C2CCC1CC(NC(=O)c1c[nH]c3ccccc13)C2 (stereo unspecified)
Relaxation [3]: 60%

CC(C)n1nc(C(=O)NC2CCN(CCN3C(=O)c4ccccc4C3=O)CC2)c2ccccc21
pKb [10]: < 5
Relaxation [3]: 7.5%

CC(C)n1nc(C(=O)NC2CC3CCC(C2)N3C)c2ccccc21 (stereo unspecified)
Relaxation [6]: 43.2%
Relaxation [11]: 9%
Relaxation [3]: 8%

CC(C)n1nc(C(=O)NCCN2CCCCC2)c2ccccc21
pKb [10]: < 5
pKb [1]: 5.8
Relaxation [2]: 6.6%
Relaxation [4]: 22%
Relaxation [5]: 38%
pKb [8]: 4.9
pKi [9]: 4.8

CC(C)n1nc(C(=O)NCCN2CCN(Cc3ccccc3)CC2)c2ccccc21
Relaxation [3]: 9.1%

CC(C)n1nc(C(=O)NC2CC3CCC(C2)N3CCCOc2ccc(F)cc2)c2ccccc21 (stereo unspecified)
Relaxation [4]: 22.2%
Relaxation [3]: 17.7%

CC(C)n1nc(C(=O)NC2CCN(CCNS(C)(=O)=O)CC2)c2ccccc21
Relaxation [4]: 16%
pKb [8]: < 5
pKi [9]: < 4
Relaxation [3]: 6.8%

CCC(C)n1nc(C(=O)NC2CC3CCC(C2)N3C)c2ccccc21 (stereo unspecified)
Relaxation [7]: 46.3%

CC(C)n1nc(C(=O)NC2CCN(C)CC2)c2ccccc21
pKb [1]: 6.3
Relaxation [7]: 37.3%

CN1C2CCC1CC(NC(=O)n1c(=O)n(C)c3ccccc31)C2 (stereo unspecified)
Relaxation [3]: 7.3%

CC(C)n1nc(C(=O)NCCN2CCOCC2)c2ccccc21
Relaxation [4]: 42.3%
Relaxation [3]: 19.8%

CCCn1cc(C(=O)NC2CC3CCC(C2)N3C)c2ccccc21 (stereo unspecified)
Relaxation [3]: 34.3%

CC(C)n1nc(C(=O)NCCN2CCC(NC(=O)Cc3ccccc3)CC2)c2ccccc21
Relaxation [4]: 23.7%
Relaxation [5]: 39%
Relaxation [3]: 5.6%

CN1[C@@H]2CC[C@H]1C[C@@H](OC(=O)c1c[nH]c3ccccc13)C2
Relaxation [2]: 26.4%
Relaxation [3]: 33.9%

CC(=O)NC1CCN(CCNC(=O)c2nn(C(C)C)c3ccccc23)CC1
Relaxation [6]: 51.3%
Relaxation [7]: 33.5%
Relaxation [5]: 19.1%
pKi [9]: < 4
Relaxation [3]: 6.8%

CCn1cc(C(=O)NC2CC3CCC(C2)N3C)c2ccccc21 (stereo unspecified)
Relaxation [3]: 44.8%
